Assay [1] deals with DNA topoisomerase I (Leishmania donovani (strain BPK282A1), UniProt E9BRC0, F270L/K430N). As to the kind of experiment: Binding affinity to recombinant drug-resistant Leishmania donovani LdDR50 topoisomerase 1b large subunit F270L, K430N mutant after 24 hrs by equilibrium dialysis method. The essentials:
(§1)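 Recombinant His-tagged subunits expressed in E. coli BL21(DE3) pLysS, purified on Ni-NTA then phosphocellulose, reconstituted 1:1. Enzyme 200 μM with DIM 1–20 μM in 20 mM Tris-HCl pH 7.5, 50 mM NaCl, 10 mM MgCl2 for 30 min at 37°C, then dialysed (12–14 kDa cutoff) 24 h at 25°C. Free DIM measured by absorbance (ε 6.6 × 10^4 M−1); KD from saturation plot.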
For orientation: In equilibrium dialysis free small molecules cross a membrane that holds back macromolecules.

For assay [2], the system named is Leishmania donovani. Kind of assay: Antimicrobial activity against wild type Leishmania donovani AG83 transfected with drug-resistant Leishmania donovani LdDR50 topoisomerase 1 wild type large subunit and N184S mutant in small subunit assessed as inhibition of parasite growth at 20 uM after 24 hrs by MTT assay. It counts as functional. The settings on record: AG83, 24 h. A digest of the protocol:
(§2)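 WT promastigotes transfected by electroporation with mutant large-subunit (pXG-HYG, hygromycin selection) and/or small-subunit (pXG-GFP2+, G418 selection) topoisomerase I genes. Grown with DIM 1–20 μM for 24 h; MTT read-out, growth as % of optical density of untreated WT parasites.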

The subject of assay [3] is T1, Leishmania donovani [K430N].
T1 sequence (whole entry): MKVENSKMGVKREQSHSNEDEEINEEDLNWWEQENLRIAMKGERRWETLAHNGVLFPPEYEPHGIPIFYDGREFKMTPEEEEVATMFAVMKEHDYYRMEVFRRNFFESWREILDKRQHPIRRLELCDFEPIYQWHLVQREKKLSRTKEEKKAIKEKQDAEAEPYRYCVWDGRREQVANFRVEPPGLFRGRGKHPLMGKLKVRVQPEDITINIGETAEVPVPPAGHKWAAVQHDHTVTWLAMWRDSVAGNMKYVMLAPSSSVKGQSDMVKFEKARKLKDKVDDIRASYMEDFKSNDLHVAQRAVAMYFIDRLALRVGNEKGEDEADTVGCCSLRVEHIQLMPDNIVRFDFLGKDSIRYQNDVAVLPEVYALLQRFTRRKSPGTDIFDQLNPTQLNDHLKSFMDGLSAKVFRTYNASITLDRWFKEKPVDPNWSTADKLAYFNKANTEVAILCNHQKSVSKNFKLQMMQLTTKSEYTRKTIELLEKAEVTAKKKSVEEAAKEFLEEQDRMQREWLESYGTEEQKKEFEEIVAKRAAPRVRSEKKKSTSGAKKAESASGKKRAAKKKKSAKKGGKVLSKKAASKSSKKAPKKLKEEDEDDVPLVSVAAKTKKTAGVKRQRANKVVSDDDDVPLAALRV
Kind of assay: Inhibition of recombinant drug-resistant Leishmania donovani LdDR50 topoisomerase 1b wild type small subunit and large subunit K430N mutant-mediated relaxation of supercoiled pBluescript SK(+) DNA at up to 50 uM after 30 mins using ethidium bromide staining. The essentials:
(§3)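 Reconstituted recombinant enzyme (30 fmol) with 90 fmol supercoiled pBluescript SK(+) DNA (3:1 DNA:enzyme), 30 min at 37°C with DIM (1–50 μM for fully mutant enzyme; 10 μM for single-site mutants); 4% DMSO vehicle control. Products on 1% agarose, ethidium bromide (0.5 μg/ml) stained; supercoiled monomer band quantified.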

Assay [4] has as its target DNA topoisomerase I (Leishmania donovani (strain BPK282A1), UniProt E9BRC0, F270L). As to the kind of experiment: Binding affinity to recombinant drug-resistant Leishmania donovani LdDR50 topoisomerase 1b large subunit F270L mutant after 24 hrs by equilibrium dialysis method. A digest of the protocol:
as §1

Assay [5] relates to T2, DNA topoisomerase type IB small subunit (Leishmania donovani (strain BPK282A1)), E9B7X3 [N184S].
T2 sequence (whole entry): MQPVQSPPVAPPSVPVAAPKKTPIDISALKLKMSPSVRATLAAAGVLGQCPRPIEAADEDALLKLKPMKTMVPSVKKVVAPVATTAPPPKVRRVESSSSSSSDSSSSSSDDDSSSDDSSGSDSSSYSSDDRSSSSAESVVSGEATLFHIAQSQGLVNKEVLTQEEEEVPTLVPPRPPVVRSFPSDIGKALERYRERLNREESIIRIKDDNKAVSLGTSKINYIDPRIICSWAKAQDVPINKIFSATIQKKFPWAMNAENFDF
Kind of assay: Effect on recombinant drug-resistant Leishmania donovani LdDR50 topoisomerase 1b small subunit N184S mutant-mediated cleavage of 25-mer duplex oligonucleotide at 5 uM after 30 mins by PAGE analysis. The essentials:
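5′-32P-labelled 25-mer duplex (10 nM) incubated with reconstituted mutant enzyme (0.2 μM, 20-fold molar excess) and DIM 5–20 μM for 30 min (Methods 37°C; legend 23°C). Stopped with SDS, trypsin-treated, resolved on 12% denaturing polyacrylamide-urea gel; cleaved 12-mer detected by autoradiography.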

For assay [6], the system named is Leishmania donovani. Kind of assay: Antimicrobial activity against wild type Leishmania donovani AG83 assessed as inhibition of parasite growth after 24 hrs by MTT assay. Format: functional, organism-based. A digest of the protocol: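 WT L. donovani promastigotes were harvested in exponential phase and seeded at 2 × 10^6 cells per well. They were exposed to DIM at 1, 5, 10, 15 and 20 μM, washed in PBS, and given MTT (10 μg/ml) for 4 h. Acidified isopropanol stop was followed by A570. Growth was expressed as % of the OD of untreated WT, from three experiments.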
A general note: Tetrazolium assays rely on reduction of a dye to a coloured formazan, in cell work by metabolically active cells.

Assay [7] relates to Leishmania donovani. Kind of assay: Inhibition of recombinant drug-resistant Leishmania donovani LdDR50 topoisomerase 1b large subunit F270L mutant and small subunit N184S mutant-mediated relaxation of supercoiled pBluescript SK(+) DNA at up to 50 uM after 30 mins using ethidium bromide staining. A digest of the protocol:
as §3

The subject of assay [8] is Leishmania donovani. Kind of assay: Effect on recombinant wild type Leishmania donovani AG83 topoisomerase 1b-mediated cleavage of 25-mer duplex oligonucleotide at 20 uM after 30 mins by PAGE analysis. The essentials: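 The 5′-32P-labelled 25-mer duplex (10 nM) was incubated with 0.2 μM reconstituted WT His-tagged enzyme, a 20-fold molar enzyme excess. DIM was 0 or 5–20 μM, for 30 min. Reactions were stopped with SDS, trypsinised, and run on 12% denaturing polyacrylamide-urea gel with autoradiography. Read-out was the 12-mer cleaved product.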

The subject of assay [9] is Leishmania donovani. As to the kind of experiment: Antimicrobial activity against wild type Leishmania donovani AG83 transfected with drug-resistant Leishmania donovani LdDR50 topoisomerase 1 F270L, K430N mutant in large subunit assessed as inhibition of parasite growth at 20 uM after 24 hrs by MTT assay. Conditions: AG83, 24 h. Format: functional. A digest of the protocol: as §2

Assay [10] can be described thus: Binding affinity to recombinant drug-resistant Leishmania donovani LdDR50 topoisomerase 1b large subunit F270L, K430N mutant and small subunit N184S mutant after 24 hrs by equilibrium dialysis method. The essentials:
as §1

For assay [11], the system named is Leishmania donovani. Kind of assay: Antimicrobial activity against wild type Leishmania donovani AG83 transfected with drug-resistant Leishmania donovani LdDR50 topoisomerase 1 K430N mutant in large subunit and wild type small subunit assessed as inhibition of parasite growth at 20 uM after 24 hrs by MTT assay. It counts as functional. The settings on record: AG83, 24 h. The essentials: as §2

In assay [12] the test system is Leishmania donovani. Kind of assay: Antimicrobial activity against wild type Leishmania donovani AG83 transfected with drug-resistant Leishmania donovani LdDR50 topoisomerase 1 F270Lmutant in large subunit assessed as inhibition of parasite growth at 20 uM after 24 hrs by MTT assay. It counts as functional. Conditions: AG83, 24 h. A digest of the protocol: as §2

Assay [13] is described as follows: Binding affinity to Leishmania donovani large subunit of topoisomerase 1b.

pIC50, pKd: −log10 of the molar value. Active and inactive are the calls of the source.

The values that follow come from ChEMBL document CHEMBL1687733, “Topoisomerase I gene mutations at F270 in the large subunit and N184 in the small subunit contribute to the resistance mechanism of the unicellular parasite Leishmania donovani towards 3,3'-diindolylmethane” (Antimicrob Agents Chemother, 2009).

Take `c1ccc2c(Cc3c[nH]c4ccccc34)c[nH]c2c1` [ARUNDINE]: the negative-log Kd (pKd) at DNA topoisomerase I [1] is 3.12; at DNA topoisomerase I [4], 3.28; in [10], 3.62; in assay [13] it was 6.37. Also, the inhibition at 20 µM stood at 91% with Leishmania donovani [2], 34% in the assay on Leishmania donovani [9], 94% in the assay on Leishmania donovani [11] and 34% with Leishmania donovani [12]. In addition, in assay [3], the inhibition entry was “Active”. The outcome in assay [5] was inactive. Moreover, the inhibition result in the assay on Leishmania donovani [6] was “Dose-dependent effect”. The negative-log IC50 (pIC50) in the assay with Leishmania donovani [6] (AG83, 24 h) is 5.90. In the assay on Leishmania donovani [7], the inhibition entry was “inactive”. Also, the result in the assay with Leishmania donovani [8] was Active.

The pKd is −log10 of the Kd, conventionally taken in molar units. As a reminder, the inhibition is the drop in the measured response relative to a control, in per cent. The pIC50 is the negative decadic logarithm of the IC50, by convention in mol/L.
